Bioassay records from PubChem.
Only some compounds are listed: those with a hit (about 2.8% of all), similar ones and a draw of the others.
PGE2 EP2 inh: inhibitors of human EP2 prostaglandin E2 receptor. P43116. C6 glioma cells expressing human EP2, cAMP TR-FRET; cells stimulated with saturating PGE2. inhibition, % at 25 µM. actives 0.52% (n = 260,000). AID 1422;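 active means percent inhibition above 40 after rounding to a whole number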;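 further: rat C6 glioma host cells with rolipram phosphodiesterase inhibitor present; the protocol text gives 20 µM as final concentration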
NPY-Y2 PAM-ag: human NPY-Y2 potentiation or agonism, primary screen. P49146. actives 0.45% (n = 220,000). activation, % at 3.6 µM. cells expressing NPY-Y2, potentiator/agonist read-out; in the data active means activation above about 27%;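 further: cells stimulated with NPY near EC25 plus isoproterenol at EC100; 0% = vehicle plus submaximal agonist and 100% = vehicle plus saturating agonist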
Target sequence (P49146 whole entry, looked up): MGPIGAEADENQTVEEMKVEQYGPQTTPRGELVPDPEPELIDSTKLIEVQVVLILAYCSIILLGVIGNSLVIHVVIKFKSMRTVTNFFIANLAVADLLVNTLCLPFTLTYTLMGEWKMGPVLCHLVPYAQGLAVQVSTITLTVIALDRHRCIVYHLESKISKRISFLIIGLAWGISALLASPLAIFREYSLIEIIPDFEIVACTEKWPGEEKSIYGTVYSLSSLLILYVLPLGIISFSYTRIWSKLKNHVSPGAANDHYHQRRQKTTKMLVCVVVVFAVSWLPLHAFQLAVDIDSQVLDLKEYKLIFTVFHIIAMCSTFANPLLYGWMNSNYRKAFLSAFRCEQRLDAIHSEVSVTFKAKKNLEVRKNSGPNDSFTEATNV
NPY Y1 blocker: antagonists of human neuropeptide Y receptor Y1; P25929; HEK293-CNG Y1 cells, membrane potential fluorescence; NPY at EC95, then isoproterenol; inhibition, % at 3.6 µM; actives 1% (n = 200,000); AID 1040;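 active means inhibition above the campaign mean inhibition of all tested compounds plus 3 SD, cut at about 20% in these data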;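 further: 0% = DMSO wells given NPY plus isoproterenol and 100% = isoproterenol alone without NPY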
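Material: HEK293 cells co-expressing NPY Y1 receptor and cyclic-nucleotide gated channel. Timing: compound incubation 1 h at room temperature, readout 45 min post-stimulation. Signal: fluorescence, membrane potential probe.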
NPY-Y2 antag: antagonists of human neuropeptide Y receptor Y2; P49146; NPY-Y2 expressing cells, antagonist mode; inhibition, % at 2.7 µM; actives 0.99% (n = 140,000); AID 793;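 further: 0% = vehicle with agonist challenge and 100% = reference antagonist with challenge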
EP2 modulator: modulates human prostaglandin E2 receptor EP2 signaling | AID 940 | P43116 | actives 0.83% (n = 260,000) | induction, % at 25 µM | EP2-expressing cells, cAMP HTRF FRET, PGE2 co-stimulation;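 active means compounds whose cAMP rise, as percent of the full-agonist control response, exceeds 60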;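 further: rat C6 glioma line stably carrying human EP2 under a CMV promoter; the protocol text gives 20 µM as final concentration; 100% = response of wells given 1 µM PGE2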
NPY1 pot ag: potentiates or activates human NPY-Y1 receptor. NPY-Y1 expressing cells, potentiator/agonist activation. activation, % at 3.6 µM. actives 0.37% (n = 220,000). AID 1304; in the data active means activation above about 33%, passing the limit was not always enough;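 further: cells stimulated with NPY at EC10 then isoproterenol at EC100; 0% = low agonist plus stimulus and 100% = saturating agonist plus stimulus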
NPY-Y1 ant conf: confirmation of human neuropeptide Y receptor Y1 antagonists | shares compounds with NPY Y1 blocker | HEK293-CNG NPY-Y1, membrane potential fluorescence, cAMP; NPY challenge against isoproterenol-raised cAMP | inhibition, % at 3.6 µM | actives 21% (n = 1,200) | AID 1254; in the data active means inhibition above about 20%;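 further: 0% = vehicle with agonist plus stimulus and 100% = stimulus alone without agonist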
NPY2 antag ctr: antagonizes human NPY-Y2, counter-screen to NPY-Y1 antagonists; shares compounds with NPY Y1 blocker; HEK293 NPY-Y2 CNG membrane potential fluorescence, antagonism; cells given NPY, then isoproterenol; inhibition, % at 3.6 µM; actives 28% (n = 1,200);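 further: 0% = DMSO with agonist challenge and 100% = reference antagonist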
The depositor's hits bear a star; nt = not tested or not shown. Unless noted, no stated cut-off is given here; in the data, active means inhibition above about 17%; inactive means the rest.

SMILES	PGE2 EP2 inh	NPY-Y2 PAM-ag	NPY Y1 blocker	NPY-Y2 antag	EP2 modulator	NPY1 pot ag	NPY-Y1 ant conf	NPY2 antag ctr
CCOC(=O)C1(CCOc2ccccc2)CCN(Cc2cccn2-c2ncccn2)CC1	5	-25	25*	nt	18	-10	11	12
O=C1c2ccc(O)c(O)c2C(=O)c2c(O)ccc(O)c21	13	nt	nt	nt	19	nt	nt	nt
O=C(Nc1ccccc1N1CCN(c2ccccc2)CC1)c1ccccc1	4	-31	41*	nt	43	-32	34*	20*
CC(C)c1ccc(-n2c(-c3ccccc3)c[n+]3c2CCc2ccccc2-3)cc1	14	-21	116*	nt	-70	-75	112*	77*
COc1ccc2c(c1)cc(C)c1nnc(SCC(=O)N3c4ccccc4CC3C)n12 (centres undefined)	13	nt	nt	nt	-8	nt	nt	nt
O=C(NNc1cccc(Cl)n1)c1ccccc1CC[N+](=O)[O-]	5	8	23*	nt	-2	20	2	-1
COc1ccc(NC(=O)c2sc3nc4ccc(OC)cc4cc3c2N)cc1	10	nt	nt	nt	-5	nt	nt	nt
Cc1ccc(-n2cccn2)c(CN2CCCC(C(=O)c3sccc3C)C2)c1 (centres undefined)	4	-68	72*	nt	10	-39	32*	38*
O=C1N(Cc2cccc(Cl)c2)C[C@@H]2C[C@@H](c3ccsc3)N3CCC[C@@]123	1	4	29*	nt	4	4	4	5
Cc1ccc(N(C)S(=O)(=O)c2cccc(C(=O)Nc3nnc(C4CC4)s3)c2)cc1	4	13	-3	nt	-37	22	nt	nt
COC(=O)c1ccc(C(=O)OC)c(NC(=O)CSc2nc(-c3ccco3)cc(C(F)(F)F)n2)c1	nt	7	0	1	nt	3	nt	nt
N=c1n(CCN2CCOCC2)c2ccccc2n1Cc1ccccc1Br	9	1	21*	11	28	-12	3	5
COc1cc2cc(C)nc(Cc3cccc4ccccc34)c2cc1OC	9	-39	27*	16	42	-35	9	13
NS(=O)(=O)c1ccc(NCc2cnc3ccccc3c2)cc1	7	nt	nt	nt	8	nt	nt	nt
COc1ccc(CN(C)CC(=O)Nc2ccccc2-c2ccccc2)c(OC)c1	1	-4	10	nt	13	-13	nt	nt
COc1cccc(/C(C#N)=C/c2c(-c3ccc(Cl)cc3)nc3c(C)cccn23)c1	14	-4	23*	2	9	0	4	2
O=C(C1CCCN1S(=O)(=O)c1ccc(Cl)cc1)N1CCOCC1 (centres undefined)	8	11	2	2	-3	-1	nt	nt
OC1(c2ccc(F)cc2)CCN(Cc2cnc(N3CCCCC3)nc2)CC1	5	nt	nt	nt	-48	nt	nt	nt
Cc1ccc(-c2c[nH]c(=S)n2-c2ccccc2)cc1	8	4	5	nt	14	9	nt	nt
Cc1ccccc1CSc1nnc(-c2ccco2)n1Cc1ccco1	8	1	10	14	42	-10	nt	nt
CCOC(=O)CNc1c(-c2ccccc2)nc2ccc(Cl)cn12	4	-12	1	-1	12	5	nt	nt
C=C(Cl)COc1ccc2c(CCCC)cc(=O)oc2c1	16	-1	21*	6	19	-14	3	24*
COC(=O)c1c(C)[nH]c(C(=O)CSc2nnnn2-c2ccccc2)c1C	nt	4	3	0	-1	-16	nt	nt
COc1ccc(-c2noc(CCCOc3ccccc3)n2)cc1OC	5	-27	25*	13	0	-39	13	13
O=S(=O)(c1ccc(Br)cc1)n1c(Cc2ccccc2)nc2ccccc21	9	-4	21*	4	7	3	3	4
Cc1cc(SCC(=O)c2cccs2)nc2c(C)cccc12	nt	-24	22*	12	44	-19	4	8
COc1cc(/C=N/N=C(/N)c2nonc2N)cc(Br)c1OCc1cccc(C)c1	9	-17	21*	11	22	-19	15	14
